Usually MIC stands for the lowest concentration found to suppress growth. A lower MIC goes with a more susceptible organism. By MIC50 is commonly meant the lowest concentration that inhibits either 50% of growth or 50% of the strains tested, depending on the study. A lower MIC50 goes with higher susceptibility. The term MIC90 denotes an inhibitory concentration at the 90% level, which refers to growth in some studies and to a panel of isolates in others. Read a high MIC90 as weaker potency.

The values that follow come from ChEMBL document CHEMBL1152825, “Pseudomonas aeruginosa may accumulate drug resistance mechanisms without losing its ability to cause bloodstream infections” (2007).

Assay type in all cases: functional
Test [1] has as its system Pseudomonas aeruginosa. The test is described as follows: Antibacterial activity against beta-lactams resistant Pseudomonas aeruginosa isolate expressing AmpC by macrodilution technique. The method in brief:
(§1)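 MICs by agar macrodilution on Mueller-Hinton agar with calibrated divalent cations. Isolates were graded susceptible, intermediate or resistant by CLSI breakpoints. Resistance was defined as a ≥fourfold MIC rise over reference strain PAO1. Resistance mechanisms were assigned by RT-PCR (PAO1-derived overexpressing mutants as controls) and gene complementation.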

Test [2] relates to Pseudomonas aeruginosa. The test is described as follows: Antibacterial activity against beta-lactams resistant Pseudomonas aeruginosa isolate expressing MexXY-OprM pump by macrodilution technique. The procedure, abridged:
as §1

The test system of test [3] is Pseudomonas aeruginosa. The test is described as follows: Antibacterial activity against wild type Pseudomonas aeruginosa PAO1 by macrodilution technique. The method in brief:
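Wild-type reference strain PAO1. MIC by agar macrodilution on Mueller-Hinton agar with calibrated divalent cations. It served as the baseline for defining a ≥fourfold MIC increase in clinical isolates, and as the expression reference in RT-PCR.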

For test [4], the system named is Pseudomonas aeruginosa. The test is described as follows: Antibacterial activity against Pseudomonas aeruginosa clinical isolates assessed as resistant rate by macrodilution technique.
Test [5] concerns Pseudomonas aeruginosa. Put plainly: Antibacterial activity against beta-lactams resistant Pseudomonas aeruginosa isolate expressing PSE-1, MexXY-OprM pump by macrodilution technique. The procedure, abridged:
as §1

The test system of test [6] is Pseudomonas aeruginosa. The test is described as follows: Antibacterial activity against beta-lactams resistant OprD-deficient Pseudomonas aeruginosa isolate by macrodilution technique. The procedure, abridged:
as §1

The subject of test [7] is Pseudomonas aeruginosa. The test is described as follows: Antibacterial activity against Pseudomonas aeruginosa clinical isolates assessed as susceptible rate by macrodilution technique.
The test system of test [8] is Pseudomonas aeruginosa. Put plainly: Antibacterial activity against Pseudomonas aeruginosa clinical isolate by macrodilution technique.
The test system of test [9] is Pseudomonas aeruginosa. Put plainly: Antibacterial activity against beta-lactams resistant Pseudomonas aeruginosa isolate expressing AmpC, MexXY-OprM pump by macrodilution technique. The method in brief:
as §1

Test [10] concerns Pseudomonas aeruginosa. The test is described as follows: Antibacterial activity against beta-lactams resistant Pseudomonas aeruginosa isolate expressing MexAB-OprM pump by macrodilution technique. The procedure, abridged:
as §1

Test [11] concerns Pseudomonas aeruginosa. Put plainly: Antibacterial activity against aminoglycoside-resistant Pseudomonas aeruginosa isolate expressing MexXY-OprM pump, ANT(2'')-1 by macrodilution technique. The method in brief:
(§2)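 Bloodstream P. aeruginosa isolates from patients in six French teaching hospitals (1999–2004). MICs by agar macrodilution on Mueller-Hinton agar with calibrated divalent cations. Isolates were graded susceptible, intermediate or resistant by CLSI breakpoints. Resistance was defined as a ≥fourfold MIC rise over reference strain PAO1. Resistance mechanisms were assigned by RT-PCR (PAO1-derived overexpressing mutants as controls) and gene complementation.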

Test [12] has as its system Pseudomonas aeruginosa. Put plainly: Antibacterial activity against aminoglycoside-resistant Pseudomonas aeruginosa isolate expressing MexXY-OprM pump, AAC(6')-1 by macrodilution technique. The method in brief: as §2
Test [13] concerns Pseudomonas aeruginosa. Put plainly: Antibacterial activity against wild type Pseudomonas aeruginosa isolate by macrodilution technique. The procedure, abridged: as §1
Test [14] deals with Pseudomonas aeruginosa. Put plainly: Antibacterial activity against aminoglycoside-resistant Pseudomonas aeruginosa isolate expressing MexXY-OprM pump, AAC(3')-1 by macrodilution technique. The method in brief:
as §2

For test [15], the system named is Pseudomonas aeruginosa. The test is described as follows: Antibacterial activity against aminoglycoside-resistant Pseudomonas aeruginosa isolate expressing ANT(2'')-1 by macrodilution technique. The procedure, abridged: as §2
The subject of test [16] is Pseudomonas aeruginosa. The test is described as follows: Antibacterial activity against aminoglycoside-resistant Pseudomonas aeruginosa isolate expressing AAC(6')-1, ANT(2'')-1 by macrodilution technique. The method in brief:
as §2

In test [17] the test system is Pseudomonas aeruginosa. The test is described as follows: Antibacterial activity against aminoglycoside-resistant Pseudomonas aeruginosa isolate expressing MexXY-OprM pump by macrodilution technique. The method in brief: as §2
In test [18] the test system is Pseudomonas aeruginosa. The test is described as follows: Antibacterial activity against aminoglycoside-resistant Pseudomonas aeruginosa isolate expressing MexXY-OprM pump, AAC(6')-1, ANT(2'')-1 by macrodilution technique. The method in brief: as §2
Test [19] concerns Pseudomonas aeruginosa. The test is described as follows: Antibacterial activity against aminoglycoside-resistant Pseudomonas aeruginosa isolate expressing MexXY-OprM pump, AAC(6')-1, AAC(3')-1 by macrodilution technique. The method in brief: as §2
Test [20] relates to Pseudomonas aeruginosa. The test is described as follows: Antibacterial activity against aminoglycoside-resistant Pseudomonas aeruginosa isolate expressing AAC(6')-1 by macrodilution technique. The method in brief: as §2
Test [21] concerns Pseudomonas aeruginosa. The test is described as follows: Antibacterial activity against MexXY-OprM pump-independent aminoglycoside-resistant Pseudomonas aeruginosa isolate by macrodilution technique. The method in brief:
as §2

Test [22] deals with Pseudomonas aeruginosa. Put plainly: Antibacterial activity against beta-lactams resistant Pseudomonas aeruginosa isolate expressing AmpC, MexAB-OprM pump by macrodilution technique. The procedure, abridged: as §2
In test [23] the test system is Pseudomonas aeruginosa. The test is described as follows: Antibacterial activity against beta-lactams resistant Pseudomonas aeruginosa isolate expressing MexAB-OprM pump, MexXY-OprM pump by macrodilution technique. The method in brief:
as §1

For test [24], the system named is Pseudomonas aeruginosa. The test is described as follows: Antibacterial activity against beta-lactams resistant Pseudomonas aeruginosa isolate expressing OXA2 by macrodilution technique. The procedure, abridged: as §1
For test [25], the system named is Pseudomonas aeruginosa. The test is described as follows: Antibacterial activity against beta-lactams resistant Pseudomonas aeruginosa isolate expressing AmpC, MexAB-OprM pump, MexXY-OprM pump by macrodilution technique. The method in brief:
as §1

Converted amounts (≈) assume the structure as drawn.

For `C[C@@H](O)[C@H]1C(=O)N2C(C(=O)O)=C(SCCNC=N)C[C@H]12` [IMIPENEM ANHYDROUS], the MIC worked out at 8 µg/mL (≈ 26.7 µM) in test [1]; 8 µg/mL (≈ 26.7 µM) in test [2]; 1 µg/mL (≈ 3.34 µM) in [3]; 64 µg/mL (≈ 214 µM) in [5]; 8 µg/mL (≈ 26.7 µM) in test [6]; 16 µg/mL (≈ 53.4 µM) in test [9]. Further, the MIC in test [10] is 4 µg/mL (≈ 13.4 µM). The Activity is 10.8% in test [4] and 82.5% in test [7]. The compound further registered an MIC50 in [8] of 2 µg/mL (≈ 6.68 µM). This compound gave an MIC90 in [8] of 16 µg/mL (≈ 53.4 µM).
For `NCC[C@H](O)C(=O)N[C@@H]1C[C@H](N)[C@@H](O[C@H]2O[C@H](CN)[C@@H](O)[C@H](O)[C@H]2O)[C@H](O)[C@H]1O[C@H]1O[C@H](CO)[C@@H](O)[C@H](N)[C@H]1O` [AMIKACIN], the minimal inhibitory concentration (MIC) in test [11] was 8 µg/mL (≈ 13.7 µM); in test [12] it was 32 µg/mL (≈ 54.6 µM); in test [13], 4 µg/mL (≈ 6.83 µM); in test [3] it was 4 µg/mL (≈ 6.83 µM); in test [14] it was 8 µg/mL (≈ 13.7 µM); in test [15], 4 µg/mL (≈ 6.83 µM). Moreover, the MIC is 16 µg/mL (≈ 27.3 µM) in [16]; 8 µg/mL (≈ 13.7 µM) in test [17]; 16 µg/mL (≈ 27.3 µM) in test [18]; 128 µg/mL (≈ 219 µM) in test [19]; 16 µg/mL (≈ 27.3 µM) in test [20]; 8 µg/mL (≈ 13.7 µM) in [21]. Also, the Activity in test [4] was found to be 1.7%; in test [7] it was 93.3%. In test [8], this compound had an MIC50 of 4 µg/mL (≈ 6.83 µM). In [8], the MIC90 worked out at 16 µg/mL (≈ 27.3 µM).
`CCN[C@@H]1C[C@H](N)[C@@H](O[C@H]2OC(CN)=CC[C@H]2N)[C@H](O)[C@H]1O[C@H]1OC[C@](C)(O)[C@H](NC)[C@H]1O` [NETILMICIN]: the MIC in test [11] was 16 µg/mL (≈ 33.6 µM); in test [12], above 128 µg/mL; in test [13] it was 4 µg/mL (≈ 8.41 µM); in test [3], 4 µg/mL (≈ 8.41 µM); in test [14] it was 16 µg/mL (≈ 33.6 µM); in [15], 8 µg/mL (≈ 16.8 µM). Besides, the MIC was above 128 µg/mL in [16]; 16 µg/mL (≈ 33.6 µM) in [17]; above 128 µg/mL in test [18]; above 128 µg/mL in test [19]; above 128 µg/mL in [20]; 16 µg/mL (≈ 33.6 µM) in [21]. Further, the Activity in test [4] was determined as 15%; in [7] it was 56.7%. This compound gave an MIC50 in test [8] of 8 µg/mL (≈ 16.8 µM). In test [8], this compound yielded an MIC90 of 32 µg/mL (≈ 67.3 µM).
Turning to `CO/N=C(\C(=O)N[C@@H]1C(=O)N2C(C(=O)[O-])=C(C[N+]3(C)CCCC3)CS[C@H]12)c1csc(N)n1`, the MIC in [1] is 8 µg/mL (≈ 16.6 µM); in test [22] it was 8 µg/mL (≈ 16.6 µM); in test [23], 8 µg/mL (≈ 16.6 µM); in [24] it was 2 µg/mL (≈ 4.16 µM); in test [25] it was 8 µg/mL (≈ 16.6 µM); in test [10] it was 8 µg/mL (≈ 16.6 µM).
With GENTAMICIN, the MIC is 128 µg/mL in test [11]; 128 µg/mL in test [12]; 4 µg/mL in test [13]; 2 µg/mL in test [3]; 128 µg/mL in test [14]; above 128 µg/mL in test [15]. Further, the minimal inhibitory concentration (MIC) in [16] came out at 128 µg/mL; in [17], 8 µg/mL; in test [18], 128 µg/mL; in test [19] it was 128 µg/mL; in [20] it was 128 µg/mL; in [21], 8 µg/mL. In addition, the Activity was 25% in test [4] and 53.3% in test [7]. Further, the MIC50 in [8] was determined as 4 µg/mL. Moreover, the MIC90 in test [8] is 128 µg/mL.
